Assay outcomes as filed in PubChem.
Compounds with a hit are over-represented: about 1.8% of the library has one in this group of screens.
EphB4 ephrin blk = antagonists of human EphB4-ephrin-B2 interaction; P54760; EphB4 LBD / TNYL-RAW-Alexa532 peptide, fluorescence polarization; inhibition, % at 7 µM; hit rate 0.15% among 97,000; AID 720;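 active = inhibition above the screen-wide mean inhibition plus 3 SD, cut at about 15% in these data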;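 also: 0% = DMSO wells and 100% = excess unlabeled TNYL-RAW peptide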
PLK1 kinase inh = blocks human PLK1 kinase activity | recombinant PLK1 kinase, TR-FRET peptide phosphorylation | inhibition, % at 10 µM | hit rate 0.53% among 97,000 | P53350;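 active = inhibition of 50% or more in the single-concentration screen; inactive = inhibition below 50%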;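 also: 0% = DMSO max control and 100% = H-89 dihydrochloride min control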
PLK1 PBD inh = inhibitors of human Plk1 polo box domain binding | P53350 | Plk1 PBD phosphopeptide binding, fluorescence polarization | inhibition, %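 (tested at about 20 µM)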 | hit rate 0.13% among 97,000; in the data active = inhibition above about 34%, passing the limit was not always enough
HIV Rev-RRE inh = disrupts HIV-1 Rev binding to RRE RNA; P05866; Rev peptide-RRE RNA binding, FRET; inhibition, % at 8 µM; hit rate 0.79% among 97,000; AID 704;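 active = inhibition above the screen-wide mean plus 3 SD, cut at about 35% in these data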;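 also: 0% = median DMSO wells and 100% = median Neomycin B control wells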
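Test system: Cy5-tagged RRE RNA duplex with fluorescein-tagged Rev peptide; Probe or stimulus: labelled Rev peptide; Schedule: 5 min preincubation and 15 min binding, 25 °C; Signal: FRET fluorescence readout; Evaluation: % inhibition from 671/540 nm acceptor-to-donor ratio, scaled between controls; Control set: DMSO and neomycin B.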
LYP act = increases human PTPN22 phosphatase activity. hit rate 0.11% among 96,000. Q9Y2R2. recombinant LYP, DiFMUP fluorescence; 0 = plate median, 100 = signal doubled. activation, % at 2 µM;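 active = activation at 2 µM above a set limit, the mean plus 5 SD, cut at about 37% in these data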
PTPN22 inh 2 = blocks human PTPN22 phosphatase activity; Q9Y2R2; recombinant LYP catalytic domain, DiFMUP fluorescence; inhibition, % at 2 µM; hit rate 0.21% among 96,000;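 active = inhibition at 2 µM at or above a set limit, the screen mean plus 3 SD, cut at about 24% in these data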;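 also: 0% = DMSO with enzyme and 100% = enzyme fully blocked by orthovanadate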
Numbers without * were called inactive; . = no result shown; [ ] = remark or other dose.

SMILES	EphB4 ephrin blk	PLK1 kinase inh	PLK1 PBD inh	HIV Rev-RRE inh	LYP act	PTPN22 inh 2
N#C/C(=C\c1ccc(N2CCOCC2)o1)c1nc2ccccc2[nH]1	-17	-66	-223	136*[fluorescence artefact?]	-1	2
COC(=O)C(NC(=O)c1ccco1)(Nc1ccc(Br)cn1)C(F)(F)F (stereo not drawn)	-4	3	-7	4	-3	1
CC1(C)Cc2c(C#N)c(N3CCN(C(=O)c4ccco4)CC3)nc(-c3ccco3)c2CS1	-2	-12	-4	20	1	-5
S=C(Nc1ccc(N2CCOCC2)cc1)Nc1ccc2nc(-c3ccco3)c(-c3ccco3)nc2c1	2	0	-46	104*[fluorescence artefact?]	-8	10
CC[C@@H](C)[C@H](NC(=O)C1CCN(C(=O)[C@@H](NS(=O)(=O)c2ccc(C)cc2)C(C)C)CC1)C(=O)O	-8	-4	-18	-4	10	-12
O=C(Nc1ccc2c(c1)OCCO2)C1CCN(S(=O)(=O)c2cccc3nsnc23)CC1	0	0	-16	0	3	-5
CNc1ccc(Br)cc(C(=O)/C=C/c2cccc(OC)c2OC)c1=O	2	5	-1	65*	-9	9
CCOC(=O)c1sc2cc([N+](=O)[O-])cc(SCC(C)C)c2c1N	6	-16	-32	62*	-5	4
Cc1cc(C(=O)CN2C(=O)NC(c3ccccc3)(c3ccccc3)C2=O)c(C)n1Cc1ccccc1	20*	-6	-2	9	-11	14
CCNc1ccc(Br)cc(C(=O)/C=C/c2ccccc2Cl)c1=O	0	-2	-15	77*[fluorescence artefact?]	-15	14
CCOC(=O)Cc1csc(NC(=O)c2csc(C)c2)n1	5	-11	2	0	-3	0
CCC(C)(C)NC(=O)C(c1ccc(OC)cc1)N(Cc1cccs1)C(=O)CCC(=O)Nc1cc(C)on1 (stereo not drawn)	-3	-1	2	2	-2	1
CCn1c(CNc2nc3ccccc3n2C(C)C)nc2ccccc21	-3	-3	6	-3	5	-2
COc1ccc(N=C2NC(=O)S/C2=C\c2ccc(N(C)C)cc2)cc1	9	-7	-426	117*[fluorescence artefact?]	-5	2
COc1cccc(C2=CC(c3ccc(C)cc3)n3ncnc3N2)c1 (stereo not drawn)	3	-10	4	49*	-1	-2
CCOc1ccc(NC(=O)c2cccc(OC(=S)N3CCC(C)CC3)c2)cc1	8	-9	-7	5	8	-4
Cc1[nH]n(-c2ccccc2)c(=O)c1Sc1ccc(Cl)cc1	-7	-12	-10	-2	-7	11
Cc1ccc(C(=O)N2CCN(Cc3ccc4c(c3)OCO4)CC2)o1	4	-4	-7	0	-11	11
O=C(CCc1nc2ccccc2c(=O)[nH]1)N1CCN(C/C=C/c2ccccc2)CC1	-9	-6	10	6	3	-4
O=S(=O)(c1cccc(NC(=S)Nc2ccc(Br)cc2Cl)c1)N1CCOCC1	-8	-5	0	2	4	0
O=[N+]([O-])c1ccc(/C=N/Nc2nc(N3CCCCCC3)nc(N3CCCCCC3)n2)o1	2	-11	-6	46*	-8	9
CN(c1cccc(Cl)c1)S(=O)(=O)c1cccc(C(=O)NC2=NCCS2)c1	4	-7	-7	8	4	-1
O=c1cc(O)c2c(=O)n(-c3ccccc3)c3ccccc3c2o1	-3	-15	-2	45*	-8	8
N#CC1=C(N)SC(N)=C(C#N)C1c1c(Cl)cccc1Cl	-2	12	-4	11	3	-3
Cc1ccc2c(c1)c1c(n2CC(O)CNC(CO)(CO)CO)CCCC1 (stereo not drawn)	-4	63*	23	5	.	.
SMILES	EphB4 ephrin blk	PLK1 kinase inh	PLK1 PBD inh	HIV Rev-RRE inh	LYP act	PTPN22 inh 2
CCOc1ccc(N2C(=O)CS/C2=N/NC(=O)COc2ccc3ccccc3c2)cc1	-4	-4	-18	0	1	2
O=C(CC1Nc2ccccc2NC1=O)c1ccccc1 (stereo not drawn)	13	-10	-17	73*	-1	0
CCN1C(=O)/C(=C/C=C2/SCCN2C)SC1=S	3	-29	-101	129*[fluorescence artefact?]	-8	10
Cc1ccc(C2C=C(c3ccc4c(c3)OCO4)Nc3ncnn32)cc1 (stereo not drawn)	-2	-1	-31	29	-8	9
Cc1nc2c3cc(Cl)ccc3n(CCN3CCCCC3)c2s1	11	7	22	10	-2	4
C=CCn1c(=O)/c(=C2/SC(C)=C(C)N2CC)s/c1=C1/C(=O)N(C)C(=S)N1c1ccccc1	-4	-4	-2	9	3	-4
CCn1cc(C(=O)N2CCOCC2)c(=O)c2cc(S(=O)(=O)N(C)C)ccc21	2	69*	24	11	.	.
O=c1c(O)c(-c2cccs2)oc2ccccc12	-7	-9	-135	42*	6	-4
O=C1CC(=C2c3ccccc3-c3ccccc32)C(=O)N1CCN1CCN(c2cccc(Cl)c2)CC1	-3	-10	-10	9	-24	25*
O=C(N1CCOCC1)N1CCC(n2nnc3cc(F)ccc32)CC1	-1	-4	14	40*	8	-10
COc1ccc(C2C(C(C)=O)=C(C)N=c3s/c(=C\c4cc(C)n(C)c4C)c(=O)n32)c(OC)c1 (stereo not drawn)	2	-8	-199	128*[fluorescence artefact?]	-6	4
CC(=O)n1c(Cl)c(NC(=O)CCl)c2ccccc21	3	-9	-6	8	-4	6
CN(C)c1ccc(/C=C(\C#N)C(=O)Nc2nc3c(s2)CCN(Cc2ccccc2)C3)cc1	3	-23	-30	104*[fluorescence artefact?]	1	0
O=S(=O)(Nc1nc2ccccc2[nH]1)c1ccc(Cl)cc1	-3	61*	12	1	-5	3
O=C(O)C(=O)/C(=C\c1ccccc1)c1ccc2ccccc2n1	0	-13	-19	78*	6	-9
CCN1C(=O)/C(=C/N2CCc3ccccc32)SC1=S	6	-13	-21	18	0	0
CC1CCc2c(C(=O)Nc3nccs3)csc2C1 (stereo not drawn)	-5	-17	-3	3	-64	65*
O=C(N/N=C/c1ccc(-c2cccc(C(F)(F)F)c2)o1)c1cccc(F)c1	-3	-11	24	15	0	5
CCCn1c(Nc2ccccc2)nc2ccccc21	2	-3	8	5	7	-7
CCN1C(=O)CS/C1=C(\C#N)S(=O)(=O)c1ccccc1	-10	-13	-31	37*	-2	2
c1ccc(-c2cn3nc4c(nc3n2)CCCC4)cc1	-4	13	-4	48*	2	0
CCOC(=O)c1sc2cccc(F)c2c1N	-5	-20	21	1	-6	3
Cc1c(O)cc2n(c1=O)-c1ccccc1C2(C)C	16*	-8	-28	8	1	0
